Ki and Selectivity data for 13 molecules are collected here from ChEMBL document CHEMBL1129283, “New sigma and 5-HT1A receptor ligands: omega-(tetralin-1-yl)-n-alkylamine derivatives” (J Med Chem, 1996).

Test [1] deals with T1, 5-hydroxytryptamine receptor 1A (Rattus norvegicus, UniProt P19327).
T1 sequence (P19327 whole entry): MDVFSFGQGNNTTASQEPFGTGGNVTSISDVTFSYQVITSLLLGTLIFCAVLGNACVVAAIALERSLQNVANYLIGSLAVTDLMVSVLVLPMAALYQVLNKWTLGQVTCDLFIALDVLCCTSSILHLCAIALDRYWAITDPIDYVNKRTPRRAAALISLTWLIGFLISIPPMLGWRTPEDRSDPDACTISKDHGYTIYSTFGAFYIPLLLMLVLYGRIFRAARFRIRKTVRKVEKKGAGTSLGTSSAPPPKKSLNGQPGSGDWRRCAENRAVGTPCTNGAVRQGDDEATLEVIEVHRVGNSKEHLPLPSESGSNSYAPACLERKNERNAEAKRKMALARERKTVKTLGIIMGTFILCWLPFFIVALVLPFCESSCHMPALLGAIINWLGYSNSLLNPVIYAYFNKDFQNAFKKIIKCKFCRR
Briefly: Displacement of [3H]5-HT from rat hippocampal 5-hydroxytryptamine 1A receptor with 10e-6 M ketanserin. Format: tissue-based, Hippocampus. Put shortly:
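Rat hippocampal membranes, preincubated 15 min at 37 °C in 50 mM Tris-HCl pH 7.6. Assay buffer was 50 mM Tris-HCl with 4 mM CaCl2, 5.7 mM ascorbic acid and […], pH 7.6. Used 20 nM [3H]5-HT, 15 min at 37 °C, then filtration. IC50 from 2–3 experiments in triplicate (6–9 concentrations); Ki by Cheng–Prusoff.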
Background: Loss of bound radioactivity is the signal in a displacement assay; it reports binding, not function.

Test [2] is described as follows: Selectivity for 5-hydroxytryptamine 1A and sigma receptors. Also on record: reference not given here.
For test [3], the target named is Sigma non-opioid intracellular receptor 1 (Rattus norvegicus, UniProt Q9R0C9). The test is described as follows: Inhibitory activity against Sigma opioid receptor type 1 isolated from whole rat membranes using [3H](+)-pentazocine as radioligand. Put shortly: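 Membranes came from male Sprague–Dawley rat whole brain minus cerebellum and pons-medulla, in 50 mM Tris-HCl pH 7.8, washed four times. Incubated with [3H]-(+)-pentazocine 120 min at 25 °C, then filtered on polyethylenimine-soaked filters. Nonspecific binding was set with 10 µM haloperidol. IC50 from 2–3 experiments in triplicate (6–9 concentrations); Ki by Cheng–Prusoff.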

The species named for a further test is Cavia porcellus. The test is described as follows: Selectivity for PCP and sigma receptors.

For orientation: Ki means the equilibrium dissociation constant of an inhibitor or competing ligand from its target.

Sequence of Sigma non-opioid intracellular receptor 1 (Q9R0C9 whole entry): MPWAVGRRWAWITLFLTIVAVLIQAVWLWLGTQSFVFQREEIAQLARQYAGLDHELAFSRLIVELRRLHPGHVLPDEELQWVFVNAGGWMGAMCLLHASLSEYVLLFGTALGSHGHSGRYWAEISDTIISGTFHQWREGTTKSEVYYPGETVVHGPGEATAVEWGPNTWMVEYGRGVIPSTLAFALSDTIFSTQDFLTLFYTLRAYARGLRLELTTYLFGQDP

As for `COc1ccc2c(c1)C(CCCN1CCN(C3=NCCCC3)CC1)CCC2` (stereo unspecified), the Ki in test [1] was found to be 414 nM. Further, the Selectivity in test [2] amounted to 14. On to `COc1cccc2c1CCCC2CCCNCCC1CCCc2ccccc21` (stereo unspecified), for which the inhibitory constant (Ki) in test [1] amounted to 22.8 nM. As for `COc1cccc2c1CCCC2CCCCN1CCN(C2=NCCCC2)CC1` (stereo unspecified), the inhibition constant Ki in test [1] was determined as 37.1 nM; in test [3] it was 396 nM.

Molecule `C1=C(CCCN2CCN(Cc3ccccc3)CC2)c2ccccc2CC1` registered a Ki in test [1] of 214 nM. Regarding `c1ccc2c(c1)CCCC2CCCN1CCN(C2=NCCCC2)CC1` (stereo unspecified), the Ki in test [1] came to 44.2 nM; in test [3] it was 111 nM. Moreover, in test [2], the Selectivity is 1. Consider `COc1cccc2c1CCCC2CCCN1CCN(C2CCCCC2)CC1` (stereo unspecified), for which the inhibitory constant (Ki) came out at 28.6 nM in test [1] and 71 nM in test [3].

In turn, `COc1cccc2c1CCCC2CCCNCCNc1ccccc1` (stereo unspecified) returned a Ki in test [1] of 14.1 nM. Besides, the Selectivity turned out to be 0.05 in test [2] and 8 in the test listed under Cavia porcellus. Consider `COc1cccc2c1CCC=C2CCCN1CCN(Cc2ccccc2)CC1`, for which the Selectivity in test [2] is more than 10. `COc1cccc2c1CCCC2CCCN1CCNCC1` (stereo unspecified) showed a Ki in test [1] of more than 1430 nM. Same read-out and setting: next, `COc1cccc2c1CCCC2CCCNCCc1ccccc1` (stereo unspecified): 31.4 nM; `COc1cccc2c1CCCC2CCCNCCCc1ccccc1` (stereo unspecified): 4.4 nM. `COc1cccc2c1CCCC2CCCN1CCN(Cc2ccccc2)CC1` (stereo unspecified): the figures for the Ki in test [1] and in test [3] were 3.6 nM and 25.7 nM, respectively. On to `COc1ccc2c(c1)C(CCCN1CCNCC1)CCC2` (stereo unspecified), for which the inhibition constant Ki in test [1] is more than 1430 nM.
